Assay results reported in ChEMBL document CHEMBL1151472, “In vitro interactions between tacrolimus and azoles against Candida albicans determined by different methods” (2008).
Converted amounts (≈) assume the structure as drawn.

Experiments:
Type in all cases: functional
[1] = system: Candida albicans; assay: Antimicrobial activity against azole-resistant Candida albicans isolate CA10 assessed as log reduction in colony count at 1 ug/ml co-treated with calcineurin signaling inhibitor tacrolimus after 48 hrs by XTT assay
Procedure, shortened: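 Same time-kill setup (10^5 CFU/ml start, azole ± 0.016 μg/ml FK506, 35°C). At each time point, aliquots were mixed 1:1 with XTT (0.5 g/liter in Ringer's lactate) plus 10 μM menadione final. Incubation was in the dark for up to 2 h at 35°C, then formazan was read at 492 nm. OD was converted to CFU via a standard curve (Y = 4.2610x + 4.2087). Triplicate.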

[2] = system: Candida albicans; assay: Antimicrobial activity against azole-resistant Candida albicans isolate CA137 cotreated with calcineurin signaling inhibitor Tacrolimus after 48 hrs by microdilution checkerboard technique; conditions: isolate CA137, 48 h
Procedure, shortened: (§1)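 Checkerboard microdilution in MOPS-buffered RPMI 1640 (pH 7.0, 2% dextrose) with 2.5 × 10^3 CFU/ml for 48 h at 35°C. Final FK506 was 0.002–0.125 μg/ml. Azole finals were FLC 0.125–128 μg/ml, and ITR and VRC 0.008–8 μg/ml. MIC80 is an 80% OD492 decrease vs drug-free control. Interaction was scored by FICI (synergy ≤0.5, antagonism >4) and by ΔE from triplicates.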

[3] = system: Candida albicans; assay: Antimicrobial activity against azole-susceptible Candida albicans isolate CA14 after 48 hrs by broth microdilution method; conditions: isolate CA14, 48 h
Procedure, shortened: (§2)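 CLSI M27-A2 broth microdilution was run in RPMI 1640 (pH 7.0, 2% dextrose, 0.165 M MOPS). Inoculum was 2.5 × 10^3 CFU/ml, incubated 35°C for 48 h without shaking. Plates were read visually (0–5 scale) and at OD 492 nm. MIC80 = lowest concentration giving an 80% absorbance decrease vs drug-free control. Triplicate.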

[4] = system: Candida albicans; assay: Antimicrobial activity against azole-resistant Candida albicans isolate CA137 after 48 hrs by broth microdilution method; conditions: isolate CA137, 48 h; procedure, shortened: as §2
[5] = system: Candida albicans; assay: Antimicrobial activity against azole-susceptible Candida albicans isolate CA5 after 48 hrs by broth microdilution method; conditions: isolate CA5, 48 h; procedure, shortened: as §2
[6] = system: Candida albicans; assay: Antimicrobial activity against azole-susceptible Candida albicans isolate CA129 after 48 hrs by broth microdilution method; conditions: isolate CA129, 48 h; procedure, shortened: as §2
[7] = system: Candida albicans; assay: Antimicrobial activity against azole-susceptible Candida albicans isolate CA8 after 48 hrs by broth microdilution method; conditions: isolate CA8, 48 h; procedure, shortened: as §2
[8] = system: Candida albicans; assay: Antimicrobial activity against azole-susceptible Candida albicans isolate CA12 after 48 hrs by broth microdilution method; conditions: isolate CA12, 48 h; procedure, shortened: as §2
[9] = system: Candida albicans; assay: Antimicrobial activity against azole-resistant Candida albicans isolate CA16 cotreated with calcineurin signaling inhibitor Tacrolimus after 48 hrs by microdilution checkerboard technique; conditions: isolate CA16, 48 h; procedure, shortened: as §1
[10] = system: Candida albicans; assay: Antimicrobial activity against azole-susceptible Candida albicans isolate CA14 co-treated with calcineurin signaling inhibitor tacrolimus after 48 hrs by microdilution checkerboard technique; conditions: isolate CA14, 48 h; procedure, shortened: as §1
[11] = system: Candida albicans; assay: Antimicrobial activity against azole-resistant Candida albicans isolate CA16 after 48 hrs by broth microdilution method; conditions: isolate CA16, 48 h; procedure, shortened: as §2
[12] = system: Candida albicans; assay: Antimicrobial activity against azole-resistant Candida albicans isolate CA135 cotreated with calcineurin signaling inhibitor Tacrolimus after 48 hrs by microdilution checkerboard technique; conditions: isolate CA135, 48 h; procedure, shortened: as §1
[13] = system: Candida albicans; assay: Antimicrobial activity against azole-resistant Candida albicans isolate CA15 after 48 hrs by broth microdilution method; conditions: isolate CA15, 48 h; procedure, shortened: as §2
[14] = system: Candida albicans; assay: Antimicrobial activity against azole-susceptible Candida albicans isolate CA5 co-treated with calcineurin signaling inhibitor tacrolimus after 48 hrs by microdilution checkerboard technique; conditions: isolate CA5, 48 h; procedure, shortened: as §1
[15] = system: Candida albicans; assay: Antimicrobial activity against azole-resistant Candida albicans isolate CA135 after 48 hrs by broth microdilution method; conditions: isolate CA135, 48 h; procedure, shortened: as §2
[16] = system: Candida albicans; assay: Antimicrobial activity against azole-susceptible Candida albicans isolate CA12 co-treated with calcineurin signaling inhibitor tacrolimus after 48 hrs by microdilution checkerboard technique; conditions: isolate CA12, 48 h; procedure, shortened: as §1
[17] = system: Candida albicans; assay: Antimicrobial activity against azole-resistant Candida albicans isolate CA10 co-treated with calcineurin signaling inhibitor tacrolimus after 48 hrs by microdilution checkerboard technique; conditions: isolate CA10, 48 h; procedure, shortened: as §1
[18] = system: Candida albicans; assay: Antimicrobial activity against azole-susceptible Candida albicans isolate CA8 co-treated with calcineurin signaling inhibitor tacrolimus after 48 hrs by microdilution checkerboard technique; conditions: isolate CA8, 48 h; procedure, shortened: as §1
[19] = system: Candida albicans; assay: Antimicrobial activity against azole-resistant Candida albicans isolate CA10 after 48 hrs by broth microdilution method; conditions: isolate CA10, 48 h
Procedure, shortened: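 Broth microdilution per CLSI M27-A2 in RPMI 1640 (pH 7.0, 2% dextrose, 0.165 M MOPS), final inoculum 2.5 × 10^3 CFU/ml; 35°C without shaking for 48 h. Read visually (0–5 scale) and by OD 492 nm; MIC80 = lowest concentration giving 80% drop in absorbance versus drug-free control. Triplicate.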

[20] = system: Candida albicans; assay: Antimicrobial activity against azole-susceptible Candida albicans isolate CA14 assessed as log reduction in colony count at 1 ug/ml co-treated with calcineurin signaling inhibitor tacrolimus after 48 hrs by XTT assay
Procedure, shortened: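 Time-kill assay starting at 10^5 CFU/ml with azole 1 μg/ml plus FK506 0.016 μg/ml at 35°C, with a drug-free control and DMSO <1%. At 48 h, a 100 μl aliquot was mixed with XTT-menadione (XTT 0.5 g/liter in Ringer's lactate, menadione 10 μM final) and incubated in the dark up to 2 h at 35°C. A492 was converted to CFU by standard curve (Y = 4.2610x + 4.2087).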

[21] = system: Candida albicans; assay: Antimicrobial activity against azole-susceptible Candida albicans isolate CA129 co-treated with calcineurin signaling inhibitor tacrolimus after 48 hrs by microdilution checkerboard technique; conditions: isolate CA129, 48 h; procedure, shortened: as §1
[22] = system: Candida albicans; assay: Antimicrobial activity against azole-resistant Candida albicans isolate CA10 assessed as log reduction in colony count at 1 ug/ml co-treated with calcineurin signaling inhibitor tacrolimus after 48 hrs by time killing test
Procedure, shortened: (§3)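 Time-kill was started at 10^5 CFU/ml, with 10 μg/ml FLC or 1 μg/ml ITR or VRC, alone or with 0.016 μg/ml FK506, and DMSO <1%, at 35°C. At 0, 6, 12, 24 and 48 h, aliquots were serially diluted and plated on Sabouraud agar, then counted after 48 h at 35°C. Triplicate means.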

[23] = system: Candida albicans; assay: Antimicrobial activity against azole-susceptible Candida albicans isolate CA14 assessed as log reduction in colony count at 1 ug/ml co-treated with calcineurin signaling inhibitor tacrolimus after 48 hrs by time killing test; procedure, shortened: as §3
[24] = system: Candida albicans; assay: Antimicrobial activity against azole-resistant Candida albicans isolate CA15 cotreated with calcineurin signaling inhibitor Tacrolimus after 48 hrs by microdilution checkerboard technique; conditions: isolate CA15, 48 h; procedure, shortened: as §1

CCC(C)n1ncn(-c2ccc(N3CCN(c4ccc(OCC5COC(Cn6cncn6)(c6ccc(Cl)cc6Cl)O5)cc4)CC3)cc2)c1=O (configuration not stated) [ITRACONAZOLE]
Activity [1]: 2.46 | MIC [2]: 0.063 µg/mL | MIC [3]: 0.063 µg/mL (≈ 0.0893 µM) | MIC [4]: 16 µg/mL (≈ 22.7 µM) | MIC [5]: 0.031 µg/mL (≈ 0.0439 µM) | MIC [6]: 0.063 µg/mL (≈ 0.0893 µM) | MIC [7]: 0.016 µg/mL (≈ 0.0227 µM) | MIC [8]: 0.063 µg/mL (≈ 0.0893 µM) | MIC [9]: 0.016 µg/mL | MIC [10]: 0.031 µg/mL | MIC [11]: 32 µg/mL (≈ 45.3 µM) | MIC [12]: 0.016 µg/mL | MIC [13]: 32 µg/mL (≈ 45.3 µM) | MIC [14]: 0.031 µg/mL | MIC [15]: 16 µg/mL (≈ 22.7 µM) | MIC [16]: 0.031 µg/mL | MIC [17]: 0.031 µg/mL | MIC [18]: 0.008 µg/mL | MIC [19]: 128 µg/mL (≈ 181 µM) | Activity [20]: 1.4 | MIC [21]: 0.031 µg/mL | Activity [22]: 2.12 | Activity [23]: 2.13 | MIC [24]: 0.063 µg/mL

C[C@@H](c1ncncc1F)[C@](O)(Cn1cncn1)c1ccc(F)cc1F [VORICONAZOLE]
Activity [1]: 2.26 | MIC [2]: 0.008 µg/mL | MIC [3]: 0.008 µg/mL (≈ 0.0229 µM) | MIC [4]: 8 µg/mL (≈ 22.9 µM) | MIC [5]: 0.016 µg/mL (≈ 0.0458 µM) | MIC [6]: 0.016 µg/mL (≈ 0.0458 µM) | MIC [7]: 0.008 µg/mL (≈ 0.0229 µM) | MIC [8]: 0.031 µg/mL (≈ 0.0887 µM) | MIC [9]: 0.008 µg/mL | MIC [10]: 0.008 µg/mL | MIC [11]: 8 µg/mL (≈ 22.9 µM) | MIC [12]: 0.016 µg/mL | MIC [13]: 8 µg/mL (≈ 22.9 µM) | MIC [14]: 0.016 µg/mL | MIC [15]: 8 µg/mL (≈ 22.9 µM) | MIC [16]: 0.016 µg/mL | MIC [17]: 0.008 µg/mL | MIC [18]: 0.016 µg/mL | MIC [19]: 64 µg/mL (≈ 183 µM) | MIC [21]: 0.008 µg/mL | Activity [22]: 2.15 | Activity [23]: 1.49 | MIC [24]: 0.008 µg/mL
